Measured values as given in ChEMBL document CHEMBL1122999 (J Med Chem, 1985).

Tests used:
Rattus norvegicus [1] = organism: Rattus norvegicus; test: (§1) Inhibition of Norepinephrine uptake from rat diencephalon-midbrain; format: functional
Rattus norvegicus [2] = organism: Rattus norvegicus; test: (§2) Inhibition of GABA uptake from rat diencephalon-midbrain,; format: functional
[3] = target: 4-aminobutyrate aminotransferase, mitochondrial (Rattus norvegicus) (UniProt P50554); test: Percent of enzyme inhibition by Gamma-amino-N-butyrate transaminase assay method; conditions: concentration not given here
Summary of the method: (§3)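 Rat diencephalon-midbrain homogenate in Tris-HCl pH 8.0 with Triton X-100. Incubated with 2 mM α-ketoglutarate, 0.2 mM GABA and 20 µM pyridoxal phosphate, test agent at 1 mM final, 30 min at 37 °C. Blanks held at 4 °C. Glutamate formed read fluorometrically as NADH via glutamate dehydrogenase.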

Rattus norvegicus [4] = organism: Rattus norvegicus; test: Inhibition of GABA uptake from rat diencephalon-midbrain; format: functional
Summary of the method: (§4)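 P2 synaptosomal fraction prepared from rat brain in 0.32 M sucrose by 1000g and 16500g spins. About 150 µg protein preincubated 15 min at 37 °C with inhibitor in oxygenated Tris/NaCl buffer, pH 7.4, containing 2.7 mM CaCl2 and 10 µM aminooxyacetic acid. Uptake of 1 µM [3H]GABA run for 3 min, then filtered and counted. Accumulation at 0 °C subtracted. Screening at 10, 1 and 0.1 µM in quadruplicate on pooled diencephalon-midbrain tissue.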

Rattus norvegicus [5] = organism: Rattus norvegicus; test: Inhibition of GABA uptake from rat diencephalon-midbrain at 1 uM concentration; format: functional; summary of the method: as §4
[6] = Dissociation constant pKa (CO2H) was evaluated; format: physicochemical
[7] = Distribution coefficient was evaluated; format: physicochemical; conditions: octanol/water
Summary of the method: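 Distribution coefficient (log D) measured between 1-octanol and phosphate buffer, pH 7.4.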

[8] = target: T1, Glutamate decarboxylase 1 (Rattus norvegicus) (UniProt P18088); test: Percent inhibition of Glutamate decarboxylase from rat was evaluated; conditions: concentration not given here
T1 sequence (whole entry): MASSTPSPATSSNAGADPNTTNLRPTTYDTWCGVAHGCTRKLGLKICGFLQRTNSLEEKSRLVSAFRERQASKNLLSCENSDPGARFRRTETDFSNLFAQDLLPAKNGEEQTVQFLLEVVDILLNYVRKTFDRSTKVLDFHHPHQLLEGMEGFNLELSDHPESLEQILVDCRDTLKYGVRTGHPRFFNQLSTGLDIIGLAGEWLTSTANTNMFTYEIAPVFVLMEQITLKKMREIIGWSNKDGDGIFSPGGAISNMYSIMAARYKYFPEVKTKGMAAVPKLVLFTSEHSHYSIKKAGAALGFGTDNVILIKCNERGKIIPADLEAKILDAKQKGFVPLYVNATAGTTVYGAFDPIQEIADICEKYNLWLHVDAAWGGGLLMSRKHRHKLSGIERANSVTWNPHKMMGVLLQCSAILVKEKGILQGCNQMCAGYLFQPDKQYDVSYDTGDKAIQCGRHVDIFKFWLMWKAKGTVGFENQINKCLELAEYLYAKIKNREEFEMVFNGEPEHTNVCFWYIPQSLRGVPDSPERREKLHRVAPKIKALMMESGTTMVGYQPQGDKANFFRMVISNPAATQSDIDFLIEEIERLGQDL
Summary of the method: (§5)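 Homogenate of rat diencephalon-midbrain in phosphate buffer pH 6.5 with Triton X-100. Incubated with 5 mM l-glutamate, 10 µM pyridoxal phosphate and test agent at 1 mM final, 30 min at 37 °C. Stopped by boiling; boiled-enzyme blanks used. GABA formed quantified fluorometrically with GABAase and NADPH.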

[9] = target: Serotonin 1 (5-HT1) receptor (Rattus norvegicus) (UniProt P28564+P30940+P19327+P28565); test: Percent inhibition of 5-hydroxytryptamine 1 receptor from rat cortex membrane using [3H]- serotonin as radioligand at 33 uM
[10] = target: D(2) dopamine receptor (Rattus norvegicus) (UniProt P61169); test: Percent inhibition of Dopamine receptor D2 from rat striatal membrane using [3H]- spiroperidol as radioligand at 50 uM
Summary of the method: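 Rat striatal membranes with 0.22 nM [3H]spiroperidol (KD 0.287 nM). Nonspecific binding defined with 1 µM d-butaclamol.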

[11] = target: T2, GABA-A receptor; anion channel (Rattus norvegicus) (UniProt O09028+P15431+P18506+P18508+P19969+P20236+P23574+P23576+P28471+P28473+P30191+P62813+P63079+P63138+Q91ZM7+Q9ES14); test: Displacement of [3H]- muscimol from GABA-A receptor from rat cerebellum membrane at 100 uM; format: tissue-based
[12] = target: Adrenergic receptor alpha-1 (Rattus norvegicus) (UniProt P15823+P23944+P43140); test: Percent inhibition of alpha-1 adrenergic receptor from rat cortical membrane using [3H]- WB-4101 as radioligand at 10 uM
Summary of the method: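 Rat cortical membranes labelled with 0.22 nM [3H]WB4101 (KD 0.306 nM). Nonspecific binding defined with 100 µM norepinephrine.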

[13] = Dissociation constant pKa (N) was evaluated; format: physicochemical
[14] = target: 4-aminobutyrate aminotransferase, mitochondrial (Rattus norvegicus) (UniProt P50554); test: Percent inhibition of Gamma-amino-N-butyrate transaminase from rat was evaluated; conditions: concentration not given here; summary of the method: as §3
[15] = target: Muscarinic acetylcholine receptor (Rattus norvegicus) (UniProt P08482+P08483+P08485+P08911+P10980); test: Percent inhibition of Muscarinic acetylcholine receptor from rat striatal membrane using [3H]- QNB as radioligand at 100 uM
Summary of the method: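 Displacement on rat striatal membranes using 0.23 nM [3H]QNB (KD 0.20 nM). Nonspecific binding defined with 1 µM atropine.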

[16] = target: T2, GABA-A receptor; anion channel (Rattus norvegicus); test: Percent inhibition of [3H]- Diazepam binding to GABA-A Benzodiazepine receptor of rat frontal cortex membranes; format: cell membranes; conditions: Membrane, concentration not given here
Summary of the method: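 Rat frontal cortex membranes with 1.5 nM [3H]diazepam (KD 9.7 nM). Nonspecific binding defined with 3 µM diazepam.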

Rattus norvegicus [17] = organism: Rattus norvegicus; test: Inhibition of GABA uptake from rat diencephalon-midbrain at 10 uM concentration; format: functional; summary of the method: as §4
[18] = as §2; summary of the method: as §4
[19] = target: Norepinephrine transporter (Rattus norvegicus, UniProt Q9WTR4); test: as §1
Rattus norvegicus [20] = organism: Rattus norvegicus; test: Inhibition of GABA uptake from rat diencephalon-midbrain at 100 uM concentration; format: functional
[21] = as §2; conditions: concentration not given here
Summary of the method: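 Rat diencephalon-midbrain P2 synaptosomal fraction (0.32 M sucrose homogenate, differential centrifugation), pooled from three rats. Preincubated 15 min at 37 °C with inhibitor in oxygenated Tris/NaCl buffer pH 7.4 containing 2.7 mM CaCl2 and 10 µM aminooxyacetic acid. Then 3 min uptake of 1 µM [3H]GABA, filtration, scintillation counting, minus 0 °C uptake. Screened at 10, 1, 0.1 µM in quadruplicate.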

[22] = target: T2, GABA-A receptor; anion channel (Rattus norvegicus); conditions: Cerebellum, 0.003-0.006 uM
[23] = target: T1, Glutamate decarboxylase 1 (Rattus norvegicus); test: Percent of enzyme inhibition by Glutamate decarboxylase (GAD) assay method; conditions: concentration not given here; summary of the method: as §5
[24] = Dissociation constant pKa (N) of the compound; format: physicochemical
[25] = target: T1, Glutamate decarboxylase 1 (Rattus norvegicus); test: Percent of enzyme inhibition by Glutamate decarboxylase assay method; conditions: concentration not given here; summary of the method: as §5
[26] = Dissociation constant pKa (CO2H) of the compound; format: physicochemical
[27] = target: GABA-A receptor; anion channel; test: Displacement of [3H]- muscimol from GABA-A receptor from rat cerebellum membrane at 0.24-0.45 uM; format: tissue-based

Norepinephrine transporter, sequence (Q9WTR4 whole entry): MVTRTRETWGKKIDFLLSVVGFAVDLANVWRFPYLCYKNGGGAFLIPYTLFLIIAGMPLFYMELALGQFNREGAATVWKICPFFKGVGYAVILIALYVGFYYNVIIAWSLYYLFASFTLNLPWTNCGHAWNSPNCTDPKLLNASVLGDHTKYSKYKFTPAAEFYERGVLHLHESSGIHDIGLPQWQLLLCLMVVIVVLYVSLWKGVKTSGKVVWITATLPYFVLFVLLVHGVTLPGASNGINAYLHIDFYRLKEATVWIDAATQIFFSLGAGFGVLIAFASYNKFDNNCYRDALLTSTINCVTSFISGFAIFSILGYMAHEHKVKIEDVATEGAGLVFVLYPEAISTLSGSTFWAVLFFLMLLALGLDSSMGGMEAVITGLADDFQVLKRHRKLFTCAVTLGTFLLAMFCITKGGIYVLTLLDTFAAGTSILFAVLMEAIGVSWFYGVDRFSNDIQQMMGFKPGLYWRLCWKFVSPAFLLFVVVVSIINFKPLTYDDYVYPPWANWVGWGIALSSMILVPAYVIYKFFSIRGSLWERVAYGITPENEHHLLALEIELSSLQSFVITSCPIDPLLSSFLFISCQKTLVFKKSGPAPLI
4-aminobutyrate aminotransferase, mitochondrial (Rattus norvegicus), sequence (P50554 28-500 limits assumed): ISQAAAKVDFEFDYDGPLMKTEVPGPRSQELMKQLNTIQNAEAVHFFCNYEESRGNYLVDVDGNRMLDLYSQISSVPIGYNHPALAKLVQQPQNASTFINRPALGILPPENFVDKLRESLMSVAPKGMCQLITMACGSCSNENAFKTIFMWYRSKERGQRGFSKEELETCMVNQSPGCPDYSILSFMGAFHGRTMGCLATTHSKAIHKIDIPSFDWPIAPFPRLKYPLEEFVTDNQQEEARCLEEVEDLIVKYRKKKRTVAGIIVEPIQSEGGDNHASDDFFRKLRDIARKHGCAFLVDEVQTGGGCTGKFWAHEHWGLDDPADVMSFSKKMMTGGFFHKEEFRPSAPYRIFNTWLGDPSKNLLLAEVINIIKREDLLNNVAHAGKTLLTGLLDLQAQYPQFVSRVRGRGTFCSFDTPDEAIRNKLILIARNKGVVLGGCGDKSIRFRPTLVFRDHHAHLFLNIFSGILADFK
D(2) dopamine receptor (Rattus norvegicus), sequence (P61169 whole entry): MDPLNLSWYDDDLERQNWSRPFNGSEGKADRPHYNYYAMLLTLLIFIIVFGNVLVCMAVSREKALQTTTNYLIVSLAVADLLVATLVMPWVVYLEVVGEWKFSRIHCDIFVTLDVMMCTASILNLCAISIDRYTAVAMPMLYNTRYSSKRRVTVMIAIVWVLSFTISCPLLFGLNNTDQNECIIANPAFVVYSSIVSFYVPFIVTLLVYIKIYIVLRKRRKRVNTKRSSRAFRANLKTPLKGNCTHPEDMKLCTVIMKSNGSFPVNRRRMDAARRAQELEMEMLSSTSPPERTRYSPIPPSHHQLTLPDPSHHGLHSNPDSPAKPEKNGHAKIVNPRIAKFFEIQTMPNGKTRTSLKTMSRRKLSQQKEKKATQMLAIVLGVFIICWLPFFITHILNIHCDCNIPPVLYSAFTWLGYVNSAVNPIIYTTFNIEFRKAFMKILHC

O=C(O)[C@H]1CCCN(CCC=C(c2ccccc2)c2ccccc2)C1
IC50 (Rattus norvegicus [1]): 180 µM
IC50 (Rattus norvegicus [2]): 1.91 µM

NOCC(=O)O
inhibition [3]: 83%

O=C(O)[C@H]1CCCNC1 [(S)-NIPECOTIC ACID]
IC50 (Rattus norvegicus [4]): 9.88 µM

O=C(O)[C@@H]1CCCN(CCC=C(c2ccccc2)c2ccccc2)C1
IC50 (Rattus norvegicus [1]): 123 µM
IC50 (Rattus norvegicus [2]): 0.11 µM

O=C(O)C1CCCN(CCCC=C(c2ccccc2)c2ccccc2)C1 (configuration not stated)
Inhibition (Rattus norvegicus [5]): 31%

O=C(O)C1CCCN(CCC=C(c2ccccc2)c2ccccc2)C1 (configuration not stated)
pKa [6]: 3.32
logD [7]: 1.14
inhibition [8]: 7%
inhibition [9]: 16%
inhibition [10]: 22%
inhibition [11]: 8%
inhibition [12]: 12%
pKa [13]: 9.36
inhibition [14]: 12%
inhibition [15]: 12%
inhibition [16]: 21%
IC50 (Rattus norvegicus [1]): 117 µM
IC50 (Rattus norvegicus [2]): 0.2 µM

O=C(O)C1CCCC(NCCC=C(c2ccccc2)c2ccccc2)C1 (configuration not stated)
Inhibition (Rattus norvegicus [17]): 54%
IC50 (Rattus norvegicus [1]): 29.9 µM

O=C(O)CC1CCN(CCC=C(c2ccccc2)c2ccccc2)C1 (configuration not stated)
inhibition [11]: 20%
IC50 [18]: 0.12 µM
IC50 [19]: 108 µM

O=C(O)C1CNCCC1O (configuration not stated)
inhibition [11]: 10%
Inhibition (Rattus norvegicus [1]): 7%
IC50 (Rattus norvegicus [2]): 4.56 µM

O=C(O)C1CN(CCC=C(c2ccccc2)c2ccccc2)CCC1O (configuration not stated)
inhibition [11]: 48%
IC50 [18]: 0.26 µM
IC50 [19]: 33.6 µM

CN(C)CCCN1c2ccccc2CCc2ccccc21 [IMIPRAMINE]
Inhibition (Rattus norvegicus [20]): 68%
IC50 (Rattus norvegicus [1]): 0.027 µM

COC(=O)C1=CCCNC1
inhibition [21]: 4%

NCc1cc(O)no1
inhibition [22]: 0.004%

O=C(O)C1=CCCNC1 [GUVACINE]
inhibition [3]: 7%
inhibition [11]: 27%
inhibition [23]: 0%
IC50 (Rattus norvegicus [2]): 4.92 µM

O=C(O)C1CCCN(CC=C(c2ccccc2)c2ccccc2)C1 (configuration not stated)
Inhibition (Rattus norvegicus [17]): 5%

O=C(O)C1=CCCN(CCC=C(c2ccccc2)c2ccccc2)C1
inhibition [8]: 7%
inhibition [11]: 8%
inhibition [14]: 9%
inhibition [16]: 5%
IC50 (Rattus norvegicus [1]): 58.2 µM
IC50 (Rattus norvegicus [2]): 0.2 µM

O=C(O)C1CCCN(CCCC(c2ccccc2)c2ccccc2)C1 (configuration not stated)
Inhibition (Rattus norvegicus [17]): 27%

O=C(O)C1CCCNC1 (configuration not stated) [NIPECOTIC ACID]
pKa [24]: 10.3
inhibition [25]: 0%
inhibition [3]: 3%
pKa [26]: 3.45
IC50 (Rattus norvegicus [2]): 3.94 µM

O=C(O)CC1CCNC1 (configuration not stated)
IC50 (Rattus norvegicus [2]): 1.54 µM
IC50 [27]: 0.33 µM

NC1CCCC(C(=O)O)C1 (configuration not stated)
IC50 (Rattus norvegicus [2]): 8.13 µM

CCOC(=O)C1CCCN(CCC=C(c2ccccc2)c2ccccc2)C1 (configuration not stated)
Increase (Rattus norvegicus [20]): 17%

CCOC(=O)C1CCCNC1 (configuration not stated)
Inhibition (Rattus norvegicus [20]): 52%

O=C(O)CCCNCCC=C(c1ccccc1)c1ccccc1
inhibition [11]: 35%
IC50 [18]: 16.5 µM
IC50 [19]: 35.1 µM

O=C(O)[C@@H]1CCCNC1 [(R)-NIPECOTIC ACID]
IC50 (Rattus norvegicus [2]): 1.69 µM

NNC(=O)c1ccncc1
inhibition [25]: 42%
